From ChEMBL document CHEMBL1782042, “Efficient microwave-assisted synthesis and antitumor activity of novel 4,4'-methylenebis[2-(3-aryl-4,5-dihydro-1H-pyrazol-5-yl)phenols]” (Eur J Med Chem, 2011)

What was measured:
[1] = system: OVCAR-8; assay: Cytotoxicity against human OVCAR8 cells; format: cell-based
Procedure, shortened: (§1)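 NCI 60 human tumour cell line screen, second stage at five concentrations (100, 10, 1.0, 0.1 and 0.01 μM). Continuous drug exposure for 48 h, with cell growth estimated by sulforhodamine B protein staining. GI50 is the drug concentration giving a 50% reduction in net protein increase relative to control cells over the incubation.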

[2] = system: 786-0; assay: Cytotoxicity against human 786-0 cells; format: cell-based; procedure, shortened: as §1
[3] = system: CCRF-CEM; assay: Anticancer activity against human CCRF-CEM cells after 48 hrs by sulforhodamine B assay; format: functional
Procedure, shortened: (§2)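 NCI 60-cell-line in vitro screen, second stage: five concentration levels (100, 10, 1.0, 0.1 and 0.01 μM) with 48 h continuous drug exposure. Cell growth was estimated by sulforhodamine B protein staining. GI50 is the drug concentration that gives a 50% reduction in net protein increase relative to control cells over the incubation.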

[4] = system: UO-31; assay: Cytotoxicity against human UO31 cells; format: cell-based
Procedure, shortened: (§3)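 NCI 60 human tumour cell line screen; five concentration levels (100, 10, 1.0, 0.1 and 0.01 μM), 48 h continuous drug exposure. Cell growth estimated by sulforhodamine B (SRB) protein staining. GI50 taken as the drug concentration giving a 50% reduction in net protein increase relative to control cells over the incubation.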

[5] = system: CCRF-CEM; assay: Cytotoxicity against human CCRF-CEM cells; format: cell-based; procedure, shortened: as §1
[6] = system: BT-549; assay: Anticancer activity against human BT549 cells after 48 hrs by sulforhodamine B assay; format: functional; conditions: BT-549, 48 h; procedure, shortened: as §2
[7] = system: RPMI-8226; assay: Anticancer activity against human RPMI8226 cells after 48 hrs by sulforhodamine B assay; format: functional; conditions: RPMI-8226, 48 h; procedure, shortened: as §2
[8] = system: HCT-116; assay: Anticancer activity against human HCT116 cells after 48 hrs by sulforhodamine B assay; format: functional; conditions: HCT-116, 48 h; procedure, shortened: as §2
[9] = system: HCT-15; assay: Cytotoxicity against human HCT15 cells; format: cell-based; procedure, shortened: as §1
[10] = system: NCI-H460; assay: Anticancer activity against human NCI-H460 cells after 48 hrs by sulforhodamine B assay; format: functional; conditions: NCI-H460, 48 h; procedure, shortened: as §2
[11] = system: SK-MEL-5; assay: Anticancer activity against human SK-MEL-5 cells after 48 hrs by sulforhodamine B assay; format: functional; conditions: SK-MEL-5, 48 h; procedure, shortened: as §2
[12] = system: HOP-92; assay: Cytotoxicity against human HOP92 cells; format: cell-based; procedure, shortened: as §1
[13] = system: NCI/ADR-RES; assay: Cytotoxicity against human NCI/ADR-RES cells; format: cell-based; procedure, shortened: as §1
[14] = system: RXF 393; assay: Cytotoxicity against human RXF393 cells; format: cell-based; procedure, shortened: as §1
[15] = system: NCI/ADR-RES; assay: Anticancer activity against human NCI/ADR-RES cells after 48 hrs by sulforhodamine B assay; format: functional; procedure, shortened: as §2
[16] = system: U-251; assay: Anticancer activity against human U251 cells after 48 hrs by sulforhodamine B assay; format: functional; conditions: U-251, 48 h
Procedure, shortened: (§4)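 NCI 60-cell-line screen, second stage. Five concentration levels (100, 10, 1.0, 0.1 and 0.01 μM), 48 h continuous drug exposure. Cell growth was estimated by sulforhodamine B protein staining. GI50 is the concentration giving a 50% reduction in net protein increase relative to control cells over the drug incubation. Compounds entered this stage after an earlier single-dose screen.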

[17] = system: NCI-H522; assay: Anticancer activity against human NCI-H522 cells after 48 hrs by sulforhodamine B assay; format: functional; conditions: NCI-H522, 48 h; procedure, shortened: as §2
[18] = system: T47D; assay: Cytotoxicity against human T47D cells; format: cell-based; procedure, shortened: as §3
[19] = system: ACHN; assay: Cytotoxicity against human ACHN cells; format: cell-based; procedure, shortened: as §1
[20] = system: U-251; assay: Cytotoxicity against human U251 cells; format: cell-based; procedure, shortened: as §3
[21] = system: MDA-MB-468; assay: Anticancer activity against human MDA-MB-468 cells after 48 hrs by sulforhodamine B assay; format: functional; conditions: MDA-MB-468, 48 h; procedure, shortened: as §2
[22] = system: NCI-H522; assay: Cytotoxicity against human NCI-H522 cells; format: cell-based; procedure, shortened: as §1
[23] = system: HOP-62; assay: Anticancer activity against human HOP62 cells after 48 hrs by sulforhodamine B assay; format: functional; conditions: HOP-62, 48 h; procedure, shortened: as §2
[24] = system: SW-620; assay: Cytotoxicity against human SW620 cells; format: cell-based; procedure, shortened: as §3
[25] = system: NCI-H460; assay: Cytotoxicity against human NCI-H460 cells; format: cell-based; procedure, shortened: as §1
[26] = system: SNB-75; assay: Cytotoxicity against human SNB75 cells; format: cell-based; procedure, shortened: as §3
[27] = system: NCI-H23; assay: Anticancer activity against human NCI-H23 cells after 48 hrs by sulforhodamine B assay; format: functional; conditions: NCI-H23, 48 h; procedure, shortened: as §2
[28] = system: SNB-19; assay: Cytotoxicity against human SNB19 cells; format: cell-based; procedure, shortened: as §3
[29] = system: Hs-578T; assay: Anticancer activity against human Hs578T cells after 48 hrs by sulforhodamine B assay; format: functional; procedure, shortened: as §2
[30] = system: LOX IMVI; assay: Cytotoxicity against human LOXIMVI cells; format: cell-based; procedure, shortened: as §1
[31] = system: SK-MEL-2; assay: Cytotoxicity against human SK-MEL-2 cells; format: cell-based; procedure, shortened: as §1
[32] = system: UO-31; assay: Anticancer activity against human UO31 cells after 48 hrs by sulforhodamine B assay; format: functional; conditions: UO-31, 48 h; procedure, shortened: as §4
[33] = system: MDA-MB-468; assay: Cytotoxicity against human MDA-MB-468 cells; format: cell-based; procedure, shortened: as §1

## Cc1ccc(C2=NNC(c3cc(Cc4ccc(O)c(C5CC(c6ccc(C)cc6)=NN5)c4)ccc3O)C2)cc1 (stereo not drawn)
[1]
  LC50: > 100 µM
[2]
  LC50: > 100 µM
[3]
  GI50: 3.85 µM
[4]
  LC50: > 100 µM
[5]
  LC50: > 100 µM
[6]
  GI50: 4.66 µM
[7]
  GI50: 9.89 µM
[8]
  GI50: 4.11 µM
[9]
  LC50: > 100 µM
[10]
  GI50: 4.88 µM
[11]
  GI50: 1.76 µM
[12]
  LC50: > 100 µM
[13]
  LC50: > 100 µM
[14]
  LC50: > 100 µM
[15]
  GI50: 7.39 µM
[16]
  GI50: 5.84 µM
[17]
  GI50: 3.64 µM
[18]
  LC50: > 100 µM
[19]
  LC50: > 100 µM
[20]
  LC50: > 100 µM
[21]
  GI50: 2.97 µM
[22]
  LC50: > 100 µM
[23]
  GI50: 8.64 µM
[24]
  LC50: > 100 µM
[25]
  LC50: > 100 µM
[26]
  LC50: > 100 µM
[27]
  GI50: 5.3 µM
[28]
  LC50: > 100 µM
[29]
  GI50: 5.58 µM
[30]
  LC50: > 100 µM
[31]
  LC50: > 100 µM
[32]
  GI50: 4.29 µM
[33]
  LC50: > 100 µM
